A short description of test [1]: inhibitors of TNFa-induced NFkB p65 translocation, primary screen, imaging, HUVEC, MLSMR starter and 10KST1 sets (AID 438;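 active = inhibition above 20% together with a positive visual image hit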;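 note: compound added about 3h40 before a 20 min TNFalpha stimulation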;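 for inhibition: signal is the nuclear over cytoplasmic p65 intensity ratio per well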). Conditions: HUVEC TNFa-induced p65 nuclear translocation; cell count: measured here: nuclei count (cytotoxicity indicator), at 2.08 µM; inhibition: at 2 µM, stronger effect = higher value, 0% TNFa-plus-vehicle, 100% no-TNFa wells.
Test [2] can be described thus: inhibitors of mutant huntingtin aggregation, primary screen, imaging, exon1htt(103Q)mCFP cells, high-content imaging (AID 483;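 active = visual image review flags a hit and inhibition of aggregation exceeds 20%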;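 note: compound exposure lasted 3 days before fixation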;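 for nuclei count: percent of the per-plate median nuclei count of sample wells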). The settings on record: exon1htt(103Q)mCFP cell line, aggregate imaging, at 2 µM; inhibition of aggregation: stronger effect = higher value; nuclei count: measured here: cell count, toxicity.
A short description of test [3]: inhibitors of E-selectin induction by TNFa, primary screen, imaging, HUVEC, immunofluorescence, MLSMR starter and 10KST1 sets (AID 487;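 active = visually confirmed hit in the image check and inhibition above 20%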;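 for inhibition: signal is fraction of cell area covered by stained E-selectin grains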;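 for nuclei count: 100% = median nuclei count of all wells on the same plate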). The settings on record: HUVEC TNFalpha-induced E-selectin immunofluorescence imaging, at 2 µM; inhibition: stronger effect = higher value; nuclei count: measured here: cell number, toxicity.
In test [4] the target is Voltage-gated potassium channel subunit beta-2 (Rattus norvegicus) (UniProt P62483). As to the kind of experiment: KvBeta enzyme negative modulators, primary screen, biochemical, NADPH fluorescence (AID 622).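 Note: slope of raw intensity against log time taken from 70 to 1610 s.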 The settings on record: recombinant KvBeta, 4-cyanobenzaldehyde reduction, at 10 µM, stronger effect = higher value.
Test [5] shares this target. As to the kind of experiment: KvBeta positive modulators, primary screen, biochemical, NADPH fluorescence (AID 623;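 active = NADPH fluorescence slope more negative than the mean of all samples by about 3 SD, 99.7% confidence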;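 note: fluorescence intensity change per second fitted from 20 to 320 s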). The settings on record: Recombinant KvBeta, NADPH fluorescence decrease slope, 10 min; at 10 µM; stronger effect = lower value.
Test [6] addresses Muscarinic acetylcholine receptor M4 (Homo sapiens) (UniProt P08173). Briefly: compounds altering M4/GIRK thallium flux, either direction, primary screen, M4 allosteric agonist project, cell-based, HEK293 M4/GIRK, BTC-AM (AID 625;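 active = fluorescence slope after compound addition differing from the mean of all tested samples at 99.7% confidence, mostly higher but some lower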;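 note: thallium influx through GIRK channels coupled to M4 in HEK293 cells with BTC-AM dye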). The settings on record: at 10 µM, actives lie on both sides. In outline:
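assay system = HEK293 cells with M4 receptor and GIRK channels | medium = pH 7.3 thallium assay buffer | doses = 10 µM final, single point | timing = cells overnight at 37 °C, BTC-AM loading 1 h, reads 2 min total | signal = BTC-AM fluorescence, 1 Hz kinetic reads | read-out = post-addition slope, 15–24 s, of baseline-normalized fluorescence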

Test [7] can be described thus: inhibitors of Sendai virus-induced IRF3 signaling, primary screen, TLR/RLR signaling modifier project, cell-based, Sendai virus stimulus, luciferase, 10K MLSCN set (AID 602276;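 active = inhibition at or above 50% at 10 µM; inactive = inhibition below 50%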;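 note: firefly luciferase from ISG56 promoter only with Renilla not read in this screen; 0% = Sendai virus plus DMSO and 100% = medium plus DMSO without virus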). The settings on record: HEK293 RL24 IRF3 luciferase reporter, at 10 µM, stronger effect = higher value.
The nature of test [8]: inhibitors of poly I:C-induced TLR3 signaling, primary screen, cell-based, poly I:C stimulus, luciferase, 10K MLSCN set (AID 602277;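 active = inhibition of the reporter signal at or above 50%; inactive = inhibition below 50%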). Conditions: HEK293-TLR3 RL24 IRF3 luciferase reporter, at 10 µM, stronger effect = higher value. For orientation: Reporter assays use an easily measured gene product as a stand-in for the process of interest.

The source made the active and inactive calls.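 Rule for the calls, unless noted: active = fluorescence slope higher than the sample average by over 3 SD (cut at about -0.22 in these data, passing the limit was not always enough); inactive = the rest.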

14 compounds from PubChem BioAssay can be followed below.

Chain of Voltage-gated potassium channel subunit beta-2 (Rattus norvegicus) (P62483 whole entry, looked up): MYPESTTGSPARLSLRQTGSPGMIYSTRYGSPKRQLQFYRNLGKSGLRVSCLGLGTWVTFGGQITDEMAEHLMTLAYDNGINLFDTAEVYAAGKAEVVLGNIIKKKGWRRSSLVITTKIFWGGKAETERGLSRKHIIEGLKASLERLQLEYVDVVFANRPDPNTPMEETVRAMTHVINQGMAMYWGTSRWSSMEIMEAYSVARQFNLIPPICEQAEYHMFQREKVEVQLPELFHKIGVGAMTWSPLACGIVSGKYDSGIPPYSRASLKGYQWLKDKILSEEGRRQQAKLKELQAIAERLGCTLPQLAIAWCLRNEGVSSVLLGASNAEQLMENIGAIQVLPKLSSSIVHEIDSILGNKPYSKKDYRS
Chain of Muscarinic acetylcholine receptor M4 (Homo sapiens) (P08173 whole entry, looked up): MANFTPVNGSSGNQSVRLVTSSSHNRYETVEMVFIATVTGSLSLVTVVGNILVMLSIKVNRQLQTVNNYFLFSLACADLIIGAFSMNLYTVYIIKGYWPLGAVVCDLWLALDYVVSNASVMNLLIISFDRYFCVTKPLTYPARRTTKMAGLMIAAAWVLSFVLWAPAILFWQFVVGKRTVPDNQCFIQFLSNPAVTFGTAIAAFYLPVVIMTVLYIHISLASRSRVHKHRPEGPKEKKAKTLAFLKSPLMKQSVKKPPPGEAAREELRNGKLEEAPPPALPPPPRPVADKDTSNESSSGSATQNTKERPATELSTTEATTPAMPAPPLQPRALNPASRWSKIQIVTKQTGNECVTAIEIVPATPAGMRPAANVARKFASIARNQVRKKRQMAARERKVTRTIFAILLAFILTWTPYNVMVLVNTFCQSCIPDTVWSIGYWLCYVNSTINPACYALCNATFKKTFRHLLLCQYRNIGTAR

What is called inhibition is the relative decrease from the control value, in per cent. On to `COc1ccccc1N(CC(=O)NCc1ccccc1)S(C)(=O)=O`, for which the cell count in test [1] stood at 665. For the same compound, the inhibition is -8.2% (inactive) in test [1], -67.8% (inactive) in test [3], -3.25% (inactive) in test [7] and 14% (inactive) in test [8]. Further, in test [2], the inhibition of aggregation was 6.6% (inactive). In addition, the nuclei count amounted to 106% in test [2] and 114% in test [3]. The fluorescence slope is -0.28 (inactive) in test [4] and 0.00584 (inactive) in test [6]. The NADPH fluorescence slope in test [5] is -4.1e-05 (inactive).
`Cc1c(C(=O)OC(C)C)[nH]c2c1C(=O)CCC2`: the cell count in test [1] amounted to 437. Besides, the inhibition in test [1] was -3.5% (inactive); in test [3], 54.6% (inactive); in test [7], -15.8% (inactive); in test [8], -50.8% (inactive). Besides, in test [2], the inhibition of aggregation was 15.4% (inactive). The nuclei count in test [2] was found to be 86.8%; in test [3], 99%. Moreover, the fluorescence slope was -0.592 (inactive) in test [4] and 0.00589 (inactive) in test [6]. Further, in test [5], the NADPH fluorescence slope was -3.8e-05 (inactive).
Regarding `Cc1ccnc(NS(=O)(=O)c2ccc(N=CC3=C(O)CC(C)(C)CC3=O)cc2)n1`, in test [1], the cell count came to 395. Also, the inhibition in test [1] was 2.5% (inactive); in test [3] it was 7.7% (inactive); in test [7] it was 7.45% (inactive); in test [8] it was 1.62% (inactive). The inhibition of aggregation in test [2] is -9% (inactive). Further, the nuclei count amounted to 79.4% in test [2] and 110% in test [3]. The fluorescence slope in test [4] was -0.474 (inactive); in test [6] it was 0.00511 (inactive). The NADPH fluorescence slope in test [5] is 9.9e-06 (inactive).
As for `Cc1ccccc1N(CC(=O)NCC1CCCO1)C(=O)C1(C)CC(=O)N=C2C=CC=CN21` (centres undefined), the cell count in test [1] turned out to be 651. Further, the inhibition in test [1] is -9.4% (inactive); in test [3], -111% (inactive); in test [7], 3.63% (inactive); in test [8], 1.93% (inactive). Besides, the inhibition of aggregation in test [2] was -3.5% (inactive). Also, the nuclei count in test [2] was found to be 100%; in test [3] it was 133%. For the same compound, the figures for the fluorescence slope in test [4] and in test [6] were -0.492 (inactive) and 0.00558 (inactive), respectively. Besides, the NADPH fluorescence slope in test [5] is -9.2e-06 (inactive).
Regarding `CCNc1nc(NCC)n2c(SCc3nc4ccccc4c(=O)[nH]3)nnc2n1`, the cell count in test [1] was 554. The inhibition is -3.9% (inactive) in test [1], -31.4% (inactive) in test [3], -0.856% (inactive) in test [7] and -4.01% (inactive) in test [8]. The inhibition of aggregation in test [2] was 9.2% (inactive). Moreover, the results for the nuclei count in test [2] and in test [3] were 84.7% and 113%, respectively. In addition, the fluorescence slope in test [4] is -0.539 (inactive); in test [6] it was 0.00293 (inactive). The NADPH fluorescence slope in test [5] was -0.000149 (inactive).
As to `Cc1ccc(-c2nn3c(=O)c(C)nnc3s2)cc1`, the cell count in test [1] was determined as 571. Further, the inhibition in test [1] was -19.6% (inactive); in test [3], 3.6% (inactive); in test [7], -12.3% (inactive); in test [8] it was -53.9% (inactive). For the same compound, the inhibition of aggregation in test [2] was -0.2% (inactive). For the same compound, the nuclei count in test [2] came to 98.1%; in test [3], 108%. Also, the results for the fluorescence slope in test [4] and in test [6] were -0.309 (inactive) and 0.0056 (inactive), respectively. The NADPH fluorescence slope in test [5] was -4.6e-06 (inactive).
For the compound `O=C(COc1ccccc1Cl)N1CCCC1`, the cell count in test [1] came to 236. Further, the inhibition in test [1] is 11.7% (inactive); in test [3] it was -66.3% (inactive); in test [7], -16% (inactive); in test [8], -18.4% (inactive). Also, in test [2], the inhibition of aggregation was -1.6% (inactive). The nuclei count in test [2] was found to be 83.7%; in test [3] it was 152%. The results for the fluorescence slope in test [4] and in test [6] were -0.528 (inactive) and 0.00495 (inactive), respectively. In addition, the NADPH fluorescence slope in test [5] was 2.9e-05 (inactive).
As to `CN1CCCN(C(=O)c2cc(=O)[nH]c3ccccc23)c2nc3ccccc3nc21`, in test [1], the cell count amounted to 369. The inhibition was -0.6% (inactive) in test [1], -33% (inactive) in test [3], 16.3% (inactive) in test [7] and 34.1% (inactive) in test [8]. For the same compound, the inhibition of aggregation in test [2] was 5.4% (inactive). Also, the nuclei count in test [2] was 101%; in test [3] it was 117%. In addition, the fluorescence slope in test [4] is -0.394 (inactive); in test [6] it was 0.00653 (inactive). Moreover, the NADPH fluorescence slope in test [5] is -0.000122 (inactive).
As to `COC(=O)C1(C(=O)OC)Sc2ccccc2C1=O`, the cell count in test [1] is 427. Further, the inhibition in test [1] is -11.6% (inactive); in test [3] it was 30.1% (inactive); in test [7] it was 13% (inactive); in test [8], 17.2% (inactive). Besides, the inhibition of aggregation in test [2] was 12.5% (inactive). Besides, the nuclei count was 75.3% in test [2] and 97.1% in test [3]. Further, the fluorescence slope in test [4] was -0.571 (inactive); in test [6], 0.0074 (inactive). The NADPH fluorescence slope in test [5] was 1.6e-05 (inactive).
For the compound `CCCC(=O)N=C1SC2CS(=O)(=O)CC2N1c1ccc(CC)cc1` (centres undefined), in test [1], the cell count stood at 286. In addition, the inhibition in test [1] is 20.4% (inactive); in test [3], 26.4% (inactive); in test [7], 15.3% (inactive); in test [8], 24.6% (inactive). Moreover, the inhibition of aggregation in test [2] is 23.4% (inactive). Further, the nuclei count turned out to be 87% in test [2] and 98.5% in test [3]. In addition, the fluorescence slope is -0.402 (inactive) in test [4] and 0.0062 (inactive) in test [6]. The NADPH fluorescence slope in test [5] was -3.7e-05 (inactive).
As for `CC(C(=O)N1CCc2ccccc21)N1CCc2ccccc2C1` (centres undefined), in test [1], the cell count turned out to be 597. Besides, the inhibition in test [1] was -1% (inactive); in test [3], -86.5% (inactive); in test [7], 10.2% (inactive); in test [8], 22.3% (inactive). In addition, in test [2], the inhibition of aggregation was 16.1% (inactive). The nuclei count in test [2] is 91.1%; in test [3], 99.9%. The fluorescence slope was -0.455 (inactive) in test [4] and 0.00595 (inactive) in test [6]. For the same compound, the NADPH fluorescence slope in test [5] is 0.000133 (inactive).
For `O=C(NCc1ccco1)C1CC(=O)N(c2ccc(F)cc2)C1` (centres undefined), the cell count in test [1] was determined as 375. In addition, the inhibition in test [1] was 3.6% (inactive); in test [3], -34.5% (inactive); in test [7], 3.07% (inactive); in test [8], 12% (inactive). In addition, in test [2], the inhibition of aggregation was -0.9% (inactive). Besides, the nuclei count in test [2] was found to be 97.4%; in test [3] it was 124%. Moreover, the values for the fluorescence slope in test [4] and in test [6] were -0.593 (inactive) and 0.00568 (inactive), respectively. Further, the NADPH fluorescence slope in test [5] is -2e-05 (inactive).
In the case of `Cc1cc(C)c(Cn2c(=O)n(CCCC(=O)NCc3ccco3)c(=O)c3ccccc32)c(C)c1`, in test [1], the cell count came to 744. The inhibition in test [1] is -4.2% (inactive); in test [3], -64.2% (inactive); in test [7] it was 14.8% (inactive); in test [8], 17.8% (inactive). Besides, in test [2], the inhibition of aggregation was 5.8% (inactive). Also, the nuclei count in test [2] was 100%; in test [3], 112%. Further, the fluorescence slope was -0.578 (inactive) in test [4] and 0.00693 (inactive) in test [6]. For the same compound, the NADPH fluorescence slope in test [5] was -2.4e-05 (inactive).
For the compound `CCCN(CCC)CCNC(=O)C(NS(=O)(=O)c1ccc2c(c1)CCC(=O)N2)c1ccccc1` (centres undefined), in test [1], the cell count is 524. Moreover, the inhibition is 0.7% (inactive) in test [1], -17.1% (inactive) in test [3], 8.32% (inactive) in test [7] and 24.9% (inactive) in test [8]. Moreover, the inhibition of aggregation in test [2] is -8.1% (inactive). The nuclei count is 98.1% in test [2] and 112% in test [3]. The fluorescence slope in test [4] is -0.555 (inactive); in test [6], 0.00588 (inactive). In addition, the NADPH fluorescence slope in test [5] was -5e-05 (inactive).
